Assay outcomes (PubChem BioAssay)
The list is not random: actives were taken first. Their share in the collection is about 2.4%.
NTR1 agonist = activates human neurotensin receptor 1. AID 493036. P30989. NTR1-U2OS beta-arrestin-GFP spot imaging, agonist mode. actives 0.17% (n = 330,000). activation, % at 20 µM;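 active = activation at or above 40% of the spot to cytoplasm intensity ratio, with at least 20 cells analyzed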;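 note: 0% = DMSO without peptide and 100% = 100 nM NTR1 peptide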
MC4R ag barr = activates human MC4R beta-arrestin recruitment; U2OS MC4R beta-arrestin complementation, luminescence; percent of melanotan II response, DMSO zero; P32245; actives 0.98% (n = 360,000); activation, % at 8.9 µM;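 active = activation above a per-plate cutoff, the mean activation of sample wells on that plate plus 3 SD, cut at about 8% in these data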
Target sequence (P32245 whole entry, looked up): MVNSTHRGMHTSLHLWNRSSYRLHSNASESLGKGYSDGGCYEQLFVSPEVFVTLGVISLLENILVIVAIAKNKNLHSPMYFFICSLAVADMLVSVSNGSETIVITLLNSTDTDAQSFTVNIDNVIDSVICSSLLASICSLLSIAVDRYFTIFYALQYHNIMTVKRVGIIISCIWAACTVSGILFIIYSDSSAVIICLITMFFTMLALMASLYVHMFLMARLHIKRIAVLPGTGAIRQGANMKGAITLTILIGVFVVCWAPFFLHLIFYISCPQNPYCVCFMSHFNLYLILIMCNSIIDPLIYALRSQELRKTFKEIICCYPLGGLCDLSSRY
aDG glyco act = alpha-DG glycosylation activation. Pro5-aDG cells, alpha-DG glycosylation AlphaScreen (IIH6); 0% Pro5, 100% B10-LARGE cell signal. activation, % at 10 µM. actives 0.22% (n = 360,000). AID 624168;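 active = activation of at least 8% versus controls, or a plate z-score of at least 8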;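 note: Pro5 are CHO cells carrying HIG-tagged alpha-DG that lacks glycosylation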
MC4R antag cAMP = antagonists of human melanocortin 4 receptor (MC4R); P32245; MC4R-expressing cells, MTII-stimulated cAMP, LANCE TR-FRET; inhibition, % at 6.5 µM; actives 0.48% (n = 360,000);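 active = inhibition above its plate's cutoff, the mean of tested wells on that plate plus 3 SD, cut at about 29% in these data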;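 note: 0% = Melanotan II alone and 100% = Melanotan II plus saturating MCL0020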
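System: U2OS-MC4R stable cell line; Technique: Eu-cAMP/anti-cAMP TR-FRET, emission 671 nm; Repeats: single well per compound; Also added: Melanotan II; Dosing: one concentration, 6.5 µM nominal; Schedule: 30-min compound, 1-h challenge, 1-h detection, room temperature.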
TAG inh = triacylglycerol accumulation inhibition; H9c2 cells, Nile Red lipid (TAG) fluorescence; cells loaded with 200 µM oleic acid; inhibition, % at 12.5 µM; actives 0.66% (n = 230,000);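 active = pattern-corrected inhibition of lipid staining of at least 50% with the nuclear-stain viability signal not falling by more than 50%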;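 note: 0% = DMSO wells and 100% = triacsin C control wells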
TbMetRS inhib = Trypanosoma brucei MetRS inhibition | purified T. brucei MetRS, ATP depletion, Kinase-Glo luminescence | inhibition, % at 11.9 µM | actives 0.4% (n = 360,000);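 active = inhibition above a per-plate cutoff of the control wells' mean inhibition plus 3 SD, cut at about 5.5% in these data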;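 note: 0% = DMSO wells median and 100% = median of wells with control inhibitor compound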
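Dosing: 11.9 µM compound single dose, 0.9% DMSO; Assay system: purified T. brucei MetRS enzyme; Measured by: Kinase-Glo luciferase luminescence reporting remaining unconsumed ATP; Schedule: 15 min plus 2 h at 25 °C.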
Tb MetRS conf = confirmation of Trypanosoma brucei MetRS inhibitors. T. brucei MetRS enzyme, luminescence (ATP depletion). inhibition, % at 11.9 µM. actives 93% (n = 1,400). shares compounds with TbMetRS inhib; in the data active = inhibition above about 7%
Jurkat cytotox = Jurkat T cell cytotoxicity for MetRS hits. AID 624413. shares compounds with TbMetRS inhib. actives 12% (n = 1,400). inhibition, % at 8.3 µM. Jurkat cells viability, ATP luminescence; in the data active = inhibition above about 15%;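 note: 0% = vehicle and 100% = reference inhibitor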
TbMetRS FP orth = orthogonal test for Trypanosoma brucei MetRS inhibitors. shares compounds with TbMetRS inhib. inhibition, % at 11.9 µM. actives 44% (n = 1,400). purified T. brucei MetRS, fluorescence polarization; in the data active = inhibition above about 17%;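 note: 0% = vehicle wells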
* = called active by the depositor.

Screening OC(c1ccc(Cl)c(F)c1)c1ncc(-c2cccc(C(F)(F)F)c2)[nH]1 (configuration not stated) returned MC4R ag barr 4.3, aDG glyco act 2.3, MC4R antag cAMP -2.2, TAG inh -46.8 and TbMetRS inhib -0.1.
O=C(CCCCn1c(=O)[nH]c2ccccc2c1=O)N1CCN(c2cccc(C(F)(F)F)c2)CC1 was read as NTR1 agonist 8.5, MC4R ag barr 0.0, aDG glyco act 0.7, MC4R antag cAMP 4.7, TAG inh 3.6, TbMetRS inhib 12.0*, Tb MetRS conf 14.0*, Jurkat cytotox 8.0 and TbMetRS FP orth 4.5.
For COc1ccc(S(=O)(=O)N2CCC[C@@H]2C(=O)N2CCC[C@H]2C(=O)NCc2ccncc2)cc1C the results were aDG glyco act -0.2 and TbMetRS inhib -1.6.
`CCCCNc1nc(NCc2ccccc2)nc2ccccc12` gave aDG glyco act 0.7, TbMetRS inhib 10.2*, Tb MetRS conf 22.0*, Jurkat cytotox 61.6* and TbMetRS FP orth 5.0.
CCC(c1nnnn1-c1ccc2c(c1)OCCO2)N1CCN(c2ccccc2OC)CC1 (configuration not stated) was read as aDG glyco act 0.2 and TbMetRS inhib -1.8.
CN1CCSc2ccc(C(=O)NCc3cccc(Br)c3)cc21 was read as NTR1 agonist -1.4, MC4R ag barr -0.9, aDG glyco act -0.2, MC4R antag cAMP 11.7, TAG inh 1.0, TbMetRS inhib 5.7*, Tb MetRS conf 10.8*, Jurkat cytotox -1.2 and TbMetRS FP orth 1.4.
Screening COCCCNC(=O)C[C@@H]1C[C@@]2(C(=O)OC)CCCCC=C2N(Cc2ccc(Cl)cc2Cl)C1=O returned aDG glyco act -0.2 and TbMetRS inhib 0.2.
CC[C@H](C)[C@@H](CO)NC(=O)[C@H]1O[C@@H](n2ccc(N)nc2=O)[C@H](O)[C@@H]1O was read as aDG glyco act -0.3 and TbMetRS inhib -0.3.
Screening Cc1nc(C)c(C(=O)N2CCCC(C(=O)c3ccc4ccccc4c3)C2)s1 (configuration not stated) returned NTR1 agonist 0.6, MC4R ag barr -2.9, aDG glyco act 0.2, MC4R antag cAMP 0.5, TAG inh 8.7 and TbMetRS inhib -0.5.
`COc1cc(NC(=O)CCN2CC(C)OC(C)C2)cc(OC)c1` (configuration not stated) gave NTR1 agonist 0.8, MC4R ag barr 1.2, aDG glyco act -0.1, MC4R antag cAMP 20.5, TbMetRS inhib 5.8*, Tb MetRS conf 0.4, Jurkat cytotox 1.9 and TbMetRS FP orth 2.8.
CN(c1ccc(OC(=O)c2ccc(-n3cncn3)c([N+](=O)[O-])c2)cc1)S(=O)(=O)c1ccccc1 was read as NTR1 agonist 0.1, MC4R ag barr 5.2, aDG glyco act -0.1, MC4R antag cAMP 28.4, TAG inh 14.9 and TbMetRS inhib 4.7.
Screening CC(C)COC(=O)Nc1nnc(Cc2ccccc2)s1 returned NTR1 agonist 4.3, MC4R ag barr -0.3, aDG glyco act -0.7, MC4R antag cAMP 5.5, TAG inh -2.9, TbMetRS inhib 10.4*, Tb MetRS conf 3.1, Jurkat cytotox 5.5 and TbMetRS FP orth 4.3.
For CC(C)OCCCN1CC(=O)N2C(c3cccc([N+](=O)[O-])c3)c3[nH]c4ccccc4c3C[C@H]2C1=O (some centres not stated) the results were NTR1 agonist 1.7, MC4R ag barr 0.2, aDG glyco act 0.0, MC4R antag cAMP 14.2, TbMetRS inhib 93.2*, Tb MetRS conf 94.7*, Jurkat cytotox 5.4 and TbMetRS FP orth 85.0*.
Screening Cc1ccc2[nH]c3c(c2c1)CCc1cn[nH]c1-3 returned NTR1 agonist 4.0, MC4R ag barr -1.1, aDG glyco act 0.1, MC4R antag cAMP -11.8, TbMetRS inhib 22.4*, Tb MetRS conf 11.7*, Jurkat cytotox 1.8 and TbMetRS FP orth 46.8*.
`O=C(COc1nsnc1N1CCOCC1)Nc1ccc(Br)cc1` gave NTR1 agonist 0.7, MC4R ag barr -0.5, aDG glyco act 0.0, MC4R antag cAMP 8.0, TbMetRS inhib 20.3*, Tb MetRS conf 43.1*, Jurkat cytotox 1.1 and TbMetRS FP orth 25.3*.
`COC(=O)/C(=C\Nc1ccc(OC)cc1)NC(=O)c1ccc(Cl)cc1Cl` gave NTR1 agonist -1.2, MC4R ag barr -1.7, aDG glyco act 0.0, MC4R antag cAMP -2.6, TAG inh -13.8, TbMetRS inhib 20.2*, Tb MetRS conf 56.7*, Jurkat cytotox 7.2 and TbMetRS FP orth 30.3*.
For CC(=O)c1ccc(N2CCN(C(=O)CCCn3c(=O)[nH]c4ccsc4c3=O)CC2)cc1 the results were NTR1 agonist -0.2, MC4R ag barr -0.6, aDG glyco act 0.0, MC4R antag cAMP 3.5, TbMetRS inhib 7.3*, Tb MetRS conf 17.1*, Jurkat cytotox 0.0 and TbMetRS FP orth 6.5.
Screening Cc1ccc(C(=O)COc2ccccc2C(=O)Nc2ccccc2)cc1 returned NTR1 agonist 2.3, MC4R ag barr 2.3, aDG glyco act -0.1, MC4R antag cAMP 23.1 and TbMetRS inhib 0.0.
Cn1cc([C@]2(O)C(=O)Nc3ccc(F)cc32)c2ccccc21 was read as aDG glyco act 0.2 and TbMetRS inhib -0.3.
`CC(=O)NC(c1ccc(F)c(F)c1)c1nc(-c2cccc(C(=O)O)c2)cs1` (configuration not stated) gave MC4R ag barr -1.4, aDG glyco act -0.3, MC4R antag cAMP 3.0, TAG inh -1.1 and TbMetRS inhib -0.3.
O=C(NCc1cccc(Cl)c1)c1cnn2c1NC(c1ccco1)CC2C(F)(F)F (configuration not stated) was read as NTR1 agonist 2.4, MC4R ag barr 4.7, aDG glyco act 0.8, MC4R antag cAMP 22.8, TbMetRS inhib 10.4*, Tb MetRS conf 22.6*, Jurkat cytotox 0.8 and TbMetRS FP orth 14.5.
